Assay results from ChEMBL document CHEMBL4627291, “A bicyclic pentapeptide-based highly potent and selective pan-SIRT1/2/3 inhibitor harboring Nε-thioacetyl-lysine” (Bioorg Med Chem, 2020).

Tests used:
[1] = target: T1, NAD-dependent protein deacetylase sirtuin-2 (Homo sapiens, UniProt Q8IXJ6); assay: Inhibition of His6-tagged human SIRT2 deacetylation activity using SIRT1 acetyl-lysine as substrate in presence of beta-NAD+ after 12 mins by reversed-phase HPLC analysis
T1 sequence (Q8IXJ6 whole entry): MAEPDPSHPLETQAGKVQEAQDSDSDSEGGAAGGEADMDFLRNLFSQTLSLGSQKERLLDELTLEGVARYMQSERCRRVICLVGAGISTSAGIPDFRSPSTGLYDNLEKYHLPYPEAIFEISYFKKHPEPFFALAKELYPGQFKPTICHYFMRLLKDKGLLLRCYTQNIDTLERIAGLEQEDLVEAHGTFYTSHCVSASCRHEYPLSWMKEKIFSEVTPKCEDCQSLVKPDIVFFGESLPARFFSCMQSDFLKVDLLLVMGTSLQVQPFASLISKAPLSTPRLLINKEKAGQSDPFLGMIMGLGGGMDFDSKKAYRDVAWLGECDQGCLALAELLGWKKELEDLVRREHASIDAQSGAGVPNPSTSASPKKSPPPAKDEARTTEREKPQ
Summary of the method: (§1)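 Buffer: 50 mM Hepes pH 8.0, 137 mM NaCl, 2.7 mM KCl, 1 mM MgCl₂, 1 mM DTT, 0.5 mM β-NAD⁺, p53 380-384 K382-acetyl pentapeptide. SIRT1 runs use 0.3 mM peptide, 320 nM His₆- or GST-SIRT1, 10 min. SIRT2 runs use 0.39 mM peptide, 309 nM His₆-SIRT2, 12 min. Reactions run at 37 °C, quenched with HCl/acetic acid, read by C18 HPLC at 214 nm, turnover <10%. IC50 from Dixon plots.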

[2] = target: T2, NAD-dependent protein deacetylase sirtuin-3, mitochondrial (Homo sapiens, UniProt Q9NTG7); assay: Inhibition of His6-tagged human SIRT3 deacetylation activity using SIRT3 acetyl-lysine as substrate substrate in presence of beta-NAD+ after 10 mins by reversed-phase HPLC analysis
T2 sequence (Q9NTG7 whole entry): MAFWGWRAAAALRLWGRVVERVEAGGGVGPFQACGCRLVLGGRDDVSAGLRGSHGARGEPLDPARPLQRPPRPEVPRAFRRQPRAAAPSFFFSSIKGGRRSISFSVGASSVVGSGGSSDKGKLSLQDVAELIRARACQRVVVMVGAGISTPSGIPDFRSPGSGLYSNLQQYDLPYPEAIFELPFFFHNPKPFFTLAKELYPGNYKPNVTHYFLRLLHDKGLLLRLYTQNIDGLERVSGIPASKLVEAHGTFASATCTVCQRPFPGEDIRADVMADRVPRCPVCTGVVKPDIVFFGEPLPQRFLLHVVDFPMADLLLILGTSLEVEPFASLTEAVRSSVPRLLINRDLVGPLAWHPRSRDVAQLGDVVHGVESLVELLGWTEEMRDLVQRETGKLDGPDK

[3] = target: T3, NAD-dependent protein deacetylase sirtuin-1 (Homo sapiens, UniProt Q96EB6); assay: Inhibition of His6/GST-tagged human SIRT1 deacetylation activity using SIRT1 acetyl-lysine as substrate in presence of beta-NAD+ after 10 mins by reversed-phase HPLC analysis; summary of the method: as §1
T3 sequence (Q96EB6 whole entry): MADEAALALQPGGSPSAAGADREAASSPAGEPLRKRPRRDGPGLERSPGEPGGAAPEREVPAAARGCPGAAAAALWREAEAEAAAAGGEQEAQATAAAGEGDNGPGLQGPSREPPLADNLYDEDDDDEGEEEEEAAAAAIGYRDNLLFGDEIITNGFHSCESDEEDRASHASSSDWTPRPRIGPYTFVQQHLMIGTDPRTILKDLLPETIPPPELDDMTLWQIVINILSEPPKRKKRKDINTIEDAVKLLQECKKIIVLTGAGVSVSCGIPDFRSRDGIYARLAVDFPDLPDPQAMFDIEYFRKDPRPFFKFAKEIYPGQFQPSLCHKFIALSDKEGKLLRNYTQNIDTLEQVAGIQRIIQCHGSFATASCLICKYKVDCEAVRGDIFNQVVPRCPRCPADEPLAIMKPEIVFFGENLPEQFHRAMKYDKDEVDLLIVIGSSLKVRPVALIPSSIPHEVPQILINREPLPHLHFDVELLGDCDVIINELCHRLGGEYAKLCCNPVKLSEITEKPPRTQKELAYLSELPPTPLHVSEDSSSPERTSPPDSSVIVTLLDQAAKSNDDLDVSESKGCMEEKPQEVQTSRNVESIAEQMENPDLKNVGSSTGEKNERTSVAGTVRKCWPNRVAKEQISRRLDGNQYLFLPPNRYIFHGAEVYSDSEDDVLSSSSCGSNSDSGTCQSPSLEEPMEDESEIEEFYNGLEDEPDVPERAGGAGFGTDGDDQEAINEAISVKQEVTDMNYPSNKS

MCF7 [4] = assay: Antiproliferative activity against human MCF7 cells assessed as cell growth inhibition at 100 uM measured after 72 hrs by MTT assay relative to control; format: functional; conditions: MCF7, 72 h, read-out: GI
Summary of the method: (§2)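 MCF-7 cells, 5 x 10³ per well, grown overnight in DMEM with 10% FBS, then exposed at 37 °C to 0, 5, 12.5, 25, 50 or 100 μM final (water stock) for 24, 48 or 72 h. Afterwards, PBS wash, MTT at 0.5 mg/mL final for 4 h at 37 °C, DMSO solubilization, absorbance at 568 nm; mean of five measurements.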

MCF7 [5] = assay: Antiproliferative activity against human MCF7 cells assessed as cell growth inhibition measured up to 72 hrs by MTT assay; format: functional, cell-based; summary of the method: as §2
[6] = target: T4, NAD-dependent protein deacetylase sirtuin-1 (Homo sapiens) (UniProt Q96EB6); assay: Inhibition of SIRT1 deacetylation activity in human HCT116 cells assessed as increase in acetylated p53 K382 level by Western blot analysis; format: cell-based; conditions: HCT-116
T4 sequence (whole entry): T3 sequence (Q96EB6 whole entry)
Summary of the method: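 HCT116 cells (5 x 10⁵) in McCoy 5A with 10% FBS, treated 8 h at 37 °C at 0, 0.5, 2, 10, 50 and 100 μM final (water stock). Lysates run on SDS-PAGE, transferred to PVDF, probed with anti-acetyl-p53 K382 and anti-p53, HRP secondary, ECL detection.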

[7] = target: T5, NAD-dependent protein deacetylase sirtuin-7 (Homo sapiens, UniProt Q9NRC8); assay: Inhibition of tRNA-activated His6-tagged human SIRT7 deacetylation activity using acetyl-lysine as substrate in presence of beta-NAD+ after 30 mins by reversed-phase HPLC analysis
T5 sequence (Q9NRC8 whole entry): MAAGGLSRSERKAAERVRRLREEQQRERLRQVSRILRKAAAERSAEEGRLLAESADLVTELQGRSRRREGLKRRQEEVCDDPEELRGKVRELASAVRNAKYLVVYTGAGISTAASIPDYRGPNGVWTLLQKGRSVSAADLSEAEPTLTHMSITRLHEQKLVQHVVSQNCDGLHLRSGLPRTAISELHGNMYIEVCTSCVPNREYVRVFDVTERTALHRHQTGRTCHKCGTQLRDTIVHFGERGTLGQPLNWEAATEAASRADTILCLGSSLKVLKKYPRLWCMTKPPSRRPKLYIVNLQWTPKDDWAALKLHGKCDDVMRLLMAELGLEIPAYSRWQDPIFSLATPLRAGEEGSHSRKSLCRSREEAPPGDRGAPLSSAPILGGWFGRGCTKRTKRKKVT
Summary of the method: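 His₆-SIRT7 (570 nM) with yeast tRNA (3-fold molar excess over enzyme) and RNase inhibitor (~1 U/μL). Substrate: 1.8 mM H3 12-24 K18-acetyl peptide with 3 mM β-NAD⁺, in 50 mM Hepes pH 8.0, 150 mM NaCl, 1 mM DTT, no KCl or MgCl₂; 30 min at 37 °C. Acid quench, C18 HPLC at 214 nm; IC50 by Dixon plot.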

[8] = Enzymatic stability assessed as pronase (unknown origin)-mediated compound hydrolysis at pH 7.3 measured up to 30 mins by HPLC method; format: ADME, Homo sapiens; conditions: buffer, pH 7.3, 0.5 h
Summary of the method: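 Compound solution in water (160 μM) mixed 1:1 with Streptomyces griseus pronase (8 ng/μL) in 100 mM Tris·HCl pH 7.3 at 37 °C. Aliquots quenched with 1.0 M acetic acid at 0, 2.5, 5, 10, 20 and 30 min, then C18 RP-HPLC at 214 nm; mean of two measurements.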

SK-MEL-2 = assay: Antiproliferative activity against human SK-MEL-2 cells assessed as cell growth inhibition measured up to 72 hrs by MTT assay; format: functional, cell-based
Summary of the method: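 SK-MEL-2 melanoma cells, 5 x 10³ per well, grown overnight in MEM with 10% FBS, then exposed at 37 °C to 0, 5, 12.5, 25, 50 or 100 μM final (water stock) for 24, 48 or 72 h. Afterwards, PBS wash, MTT at 0.5 mg/mL final for 4 h at 37 °C, DMSO solubilization, A568 read; mean of five measurements.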

[9] = target: NAD-dependent protein deacylase sirtuin-5, mitochondrial (Homo sapiens, UniProt Q9NXA8); assay: Inhibition of His6-tagged human SIRT5 desuccinylation activity using succinyl-lysine as substrate in presence of beta-NAD+ after 5 mins by reversed-phase HPLC analysis; conditions: in the assay text read “GST-tagged” for “His6-tagged”
Summary of the method: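 GST-SIRT5 (370 nM) with 0.88 mM succinyl-lysine peptide and 0.8 mM β-NAD⁺ in 50 mM Hepes pH 8.0, 137 mM NaCl, 2.7 mM KCl, 1 mM MgCl₂, 1 mM DTT; 5 min at 37 °C. Stopped with 100 mM HCl/0.16 M acetic acid; C18 HPLC at 214 nm, turnover <10%; IC50 by Dixon plot.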

[10] = target: NAD-dependent protein deacylase sirtuin-6 (Homo sapiens, UniProt Q8N6T7); assay: Inhibition of His6-tagged human SIRT6 demyristoylation activity using myristoyl-lysine substrate in presence of beta-NAD+ after 12 mins by reversed-phase HPLC analysis
Summary of the method: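 His₆-SIRT6 (313 nM) with 0.02 mM myristoyl-lysine peptide and 0.2 mM β-NAD⁺ in Hepes pH 8.0 buffer with NaCl, KCl, MgCl₂ and 1 mM DTT; 12 min at 37 °C. Acid quench, C18 HPLC at 214 nm, turnover <10%; IC50 from Dixon plots.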

Sequence of NAD-dependent protein deacylase sirtuin-6 (Q8N6T7 whole entry): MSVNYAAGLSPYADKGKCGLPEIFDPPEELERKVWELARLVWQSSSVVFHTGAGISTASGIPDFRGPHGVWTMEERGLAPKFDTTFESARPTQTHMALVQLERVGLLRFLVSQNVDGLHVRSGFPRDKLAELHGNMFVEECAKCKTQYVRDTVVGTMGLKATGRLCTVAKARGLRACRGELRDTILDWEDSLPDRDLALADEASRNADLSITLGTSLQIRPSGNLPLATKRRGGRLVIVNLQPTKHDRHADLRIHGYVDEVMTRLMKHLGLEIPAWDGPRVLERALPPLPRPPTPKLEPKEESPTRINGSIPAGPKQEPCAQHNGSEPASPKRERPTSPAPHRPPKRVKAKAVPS
Sequence of NAD-dependent protein deacylase sirtuin-5, mitochondrial (Q9NXA8 whole entry): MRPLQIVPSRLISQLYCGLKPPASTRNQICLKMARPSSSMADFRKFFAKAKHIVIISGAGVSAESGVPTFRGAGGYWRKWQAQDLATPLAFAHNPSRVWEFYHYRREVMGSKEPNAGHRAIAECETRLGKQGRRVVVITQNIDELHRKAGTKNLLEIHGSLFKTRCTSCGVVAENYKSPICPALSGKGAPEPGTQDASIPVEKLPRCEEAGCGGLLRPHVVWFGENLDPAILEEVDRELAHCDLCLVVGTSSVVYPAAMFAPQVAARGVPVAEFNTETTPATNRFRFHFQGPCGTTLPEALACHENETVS

Structure (SMILES) | IC50 [1] | IC50 [2] | IC50 [3] | also measured
CSCC[C@H](NC(=O)[C@H](CC(C)C)NC(=O)[C@H](CCCCNC(C)=S)NC(=O)[C@@H]1Cc2ccc(cc2)OCCCC(=O)N[C@@H](Cc2c[nH]cn2)C(=O)N1)C(N)=O | 0.68 µM | 0.75 µM | 0.171 µM | –
CC/C(=C(\c1ccccc1)c1ccc(OCCN(C)C)cc1)c1ccccc1 [TAMOXIFEN] | – | – | – | inhibition of growth at 100 µM (MCF7 [4]): > 80%
CSCC[C@H](NC(=O)[C@H](CC(C)C)NC(=O)[C@H](CCCCNC(C)=S)NC(=O)[C@@H]1Cc2ccc(cc2)OCCCCCC(=O)N[C@@H](Cc2c[nH]cn2)C(=O)N1)C(N)=O | 1.03 µM | – | 0.646 µM | –
CSCC[C@@H]1NC(=O)[C@@H](NC(=O)[C@H](CCCCNC(C)=S)NC(=O)[C@H](CCCCN)NC(=O)[C@H](Cc2c[nH]cn2)NC(C)=O)Cc2ccc(cc2)OCCCCCCCNC1=O | 25.5 µM | 217 µM | 22.6 µM | –
CSCC[C@@H]1NC(=O)[C@@H](NC(=O)[C@H](CCCCNC(C)=S)NC(=O)[C@H](CCCCN)NC(=O)[C@H](Cc2c[nH]cn2)NC(C)=O)Cc2ccc(cc2)OCCCNC1=O | 60.8 µM | – | 34.3 µM | –
CSCC[C@H](NC(=O)[C@H](CC(C)C)NC(=O)[C@H](CCCCNC(C)=S)NC(=O)[C@@H]1Cc2ccc(cc2)OCCCCCCCC(=O)N[C@@H](Cc2c[nH]cn2)C(=O)N1)C(N)=O | 1.33 µM | – | 0.673 µM | –
CSCC[C@@H]1NC(=O)[C@@H](NC(=O)[C@H](CCCCNC(C)=S)NC(=O)[C@H](CCCCN)NC(=O)[C@H](Cc2c[nH]cn2)NC(C)=O)Cc2ccc(cc2)OCCCCCCCCCCNC1=O | 17.9 µM | 13.1 µM | 56.7 µM | –
CSCC[C@@H]1NC(=O)[C@@H](NC(=O)[C@H](CCCCNC(C)=S)NC(=O)[C@@H]2Cc3ccc(cc3)OCCCC(=O)N[C@@H](Cc3c[nH]cn3)C(=O)N2)Cc2ccc(cc2)OCCCCCNC1=O | 0.253 µM | 0.72 µM | 0.54 µM | Activity (MCF7 [5]): Dose-dependent effect; inhibition [6]: Dose-dependent effect; IC50 [7]: 78.9 µM; Stability [8]: Stable; Activity (SK-MEL-2): Dose-dependent effect; IC50 [9]: 443 µM; IC50 [10]: 390 µM
CSCC[C@@H]1NC(=O)[C@@H](NC(=O)[C@H](CCCCNC(C)=S)NC(=O)[C@H](CCCCN)NC(=O)[C@H](Cc2c[nH]cn2)NC(C)=O)Cc2ccc(cc2)OCCCCCNC1=O | 115 µM | – | 13.6 µM | –
CSCC[C@H](NC(=O)[C@H](CC(C)C)NC(=O)[C@H](CCCCNC(C)=S)NC(=O)[C@@H]1Cc2ccc(cc2)OCCCCCCCCCCC(=O)N[C@@H](Cc2c[nH]cn2)C(=O)N1)C(N)=O | 4.31 µM | 1.1 µM | 1.25 µM | –
